Measured values reported in ChEMBL document CHEMBL4229533, “Design and synthesis of novel 6-hydroxy-4-methoxy-3-methylbenzofuran-7-carboxamide derivatives as potent Mnks inhibitors by fragment-based drug design” (Bioorg Med Chem, 2018).

Experiments:
[1] = molecular target: T1, MAP kinase-interacting serine/threonine-protein kinase 2 (Homo sapiens, UniProt Q9HBH9); experiment: Inhibition of MNK2 (unknown origin) at 10 uM using S3 as substrate measured after 60 mins by HTRF assay relative to control
Summary of the method: (§1)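 HTRF Ser/Thr KinEASE format. Mnk1 or Mnk2 enzyme (0.99 ng) incubated with compound for 60 min at room temperature with 1 μM substrate S3, 392 μM ATP, 10 mM MgCl₂ and 1 mM DTT in KinEASE enzymatic buffer. Stopped with SA-XL665 and STK antibody detection reagents; 615/665 nm signal ratio read. Single-concentration values are duplicate means; IC50 taken from inhibition curves.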
Target sequence in this assay (Q9HBH9 whole entry, looked up): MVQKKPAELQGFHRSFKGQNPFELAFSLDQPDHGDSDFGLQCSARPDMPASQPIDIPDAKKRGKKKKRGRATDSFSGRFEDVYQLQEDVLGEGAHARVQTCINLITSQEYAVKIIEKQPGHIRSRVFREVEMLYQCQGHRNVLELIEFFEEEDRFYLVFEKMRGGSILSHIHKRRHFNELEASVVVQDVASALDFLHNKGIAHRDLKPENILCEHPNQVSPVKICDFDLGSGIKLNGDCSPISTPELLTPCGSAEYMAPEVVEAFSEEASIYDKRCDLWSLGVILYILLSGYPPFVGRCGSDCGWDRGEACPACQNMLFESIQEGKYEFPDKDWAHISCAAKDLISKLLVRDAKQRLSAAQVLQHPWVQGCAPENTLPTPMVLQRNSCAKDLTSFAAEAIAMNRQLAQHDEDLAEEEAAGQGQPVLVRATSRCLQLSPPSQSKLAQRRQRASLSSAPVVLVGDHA

[2] = molecular target: T1, MAP kinase-interacting serine/threonine-protein kinase 2; experiment: Inhibition of MNK2 (unknown origin) at 1 uM using S3 as substrate measured after 60 mins by HTRF assay relative to control; summary of the method: as §1
Target sequence in this assay (Q9HBH9 whole entry, looked up): as above

[3] = molecular target: T1, MAP kinase-interacting serine/threonine-protein kinase 2; experiment: Inhibition of MNK2 (unknown origin) using S3 as substrate measured after 60 mins by HTRF assay
Target sequence in this assay (Q9HBH9 whole entry): as the sequence (Q9HBH9 whole entry, looked up) above

[4] = molecular target: MAP kinase-interacting serine/threonine-protein kinase 1 (Homo sapiens) (UniProt Q9BUB5); experiment: Inhibition of MNK1 (unknown origin) at 10 uM using S3 as substrate measured after 60 mins by HTRF assay relative to control; summary of the method: as §1
THP-1 = experiment: Antiproliferative activity against human THP1 cells after 96 hrs by MTT assay; type: functional, cell-based; settings: THP-1, 96 h
Summary of the method: (§2)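 Cells seeded at 2,000 per well and grown 24 h at 37 °C in 5% CO₂. Compound added over a concentration range in triplicate wells, then incubated 96 h. MTT (2 mg/mL) added for 4 h, formazan taken up in DMSO, absorbance read at 570 nm. Inhibition calculated against untreated control. IC50 is the concentration giving half inhibition; mean of three independent experiments.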

[5] = molecular target: MAP kinase-interacting serine/threonine-protein kinase 1 (Homo sapiens) (UniProt Q9BUB5); experiment: Inhibition of MNK1 (unknown origin) at 0.1 uM using S3 as substrate measured after 60 mins by HTRF assay relative to control; summary of the method: as §1
[6] = molecular target: MAP kinase-interacting serine/threonine-protein kinase 1 (Homo sapiens) (UniProt Q9BUB5); experiment: Inhibition of MNK1 (unknown origin) at 1 uM using S3 as substrate measured after 60 mins by HTRF assay relative to control; summary of the method: as §1
HCT-116 [7] = experiment: Antiproliferative activity against human HCT116 cells after 96 hrs by MTT assay; type: functional, cell-based; settings: HCT-116, 96 h; summary of the method: as §2
MOLM-13 = experiment: Antiproliferative activity against human MOLM13 cells after 96 hrs by MTT assay; type: functional, cell-based; settings: MOLM-13, 96 h; summary of the method: as §2
[8] = molecular target: MAP kinase-interacting serine/threonine-protein kinase 1/2 (Homo sapiens) (UniProt Q9HBH9+Q9BUB5); experiment: Inhibition of MNK1/MNK2 in human HCT116 cells assessed as reduction in eIF4E phosphorylation at Ser209 residue after 24 hrs by Western blot analysis; type: cell-based
Summary of the method: (§3)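 HCT-116 cells exposed to compound at several concentrations in 0.5% DMSO, or DMSO alone, for 24 h. Cells were rinsed in ice-cold PBS and lysed in RIPA buffer (pH 8.0), 50 µg protein loaded. Run on 8% or 12% SDS-PAGE, transferred to nitrocellulose and checked for loading by Ponceau S. Blocked in 5% milk, probed overnight at 4°C for eIF4E, p-eIF4E and GAPDH, detected by ECL.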

HCT-116 [9] = experiment: Effect on eIF4E levels in human HCT116 cells at 1 to 4 times IC50 after 24 hrs by Western blot analysis; type: ADME, cell-based; settings: hct-116, 24 h; summary of the method: as §3

Chain of MAP kinase-interacting serine/threonine-protein kinase 1 (Homo sapiens) (Q9BUB5 whole entry, looked up): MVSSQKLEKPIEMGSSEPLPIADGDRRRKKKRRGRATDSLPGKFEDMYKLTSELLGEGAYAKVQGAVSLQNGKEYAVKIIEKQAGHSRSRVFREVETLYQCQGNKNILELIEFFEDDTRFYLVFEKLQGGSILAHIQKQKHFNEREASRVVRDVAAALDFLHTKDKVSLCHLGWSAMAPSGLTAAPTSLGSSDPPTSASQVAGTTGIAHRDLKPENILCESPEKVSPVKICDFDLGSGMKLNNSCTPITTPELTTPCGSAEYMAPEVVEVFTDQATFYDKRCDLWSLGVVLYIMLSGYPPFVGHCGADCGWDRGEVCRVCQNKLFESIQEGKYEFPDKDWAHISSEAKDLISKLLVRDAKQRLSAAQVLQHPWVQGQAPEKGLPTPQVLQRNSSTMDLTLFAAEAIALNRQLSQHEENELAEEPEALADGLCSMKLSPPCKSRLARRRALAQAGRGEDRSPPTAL

Row | Structure (SMILES) | inhibition [1] | inhibition [2] | other results
1 | COc1cc(OC)c2c(C)c(C(=O)NC3CCN(Cc4cccc(C(F)(F)F)c4)CC3)oc2c1 | 35% | 6% | 
2 | COc1cc(O)c(C(N)=O)c2oc(C(=O)NCC3CCN(C(=O)c4ccc(F)cc4)CC3)c(C)c12 | 23% | 16% | 
3 | COc1cc(O)c(C(N)=O)c2oc(C(=O)N3CCOCC3)c(C)c12 | 24% | 12% | 
4 | COc1cc(O)c(C(N)=O)c2oc(C(=O)N3CCCCC3)c(C)c12 | 23% | 19% | 
5 | CNC(=O)c1oc2c(C(N)=O)c(O)cc(OC)c2c1C | 73% | 66% | IC50 [3]: 1450 nM; inhibition [4]: 39%; IC50 (THP-1): > 50 µM; inhibition [5]: 11%; inhibition [6]: 26%
6 | Nc1ncnc2[nH]nc(Nc3ccc(F)cc3)c12 |  |  | IC50 (HCT-116 [7]): 10.2 µM; IC50 (MOLM-13): 8.24 µM; IC50 (THP-1): 11.7 µM
7 | COc1cc(O)c(C(N)=O)c2oc(C(=O)N3CCN(c4cccc(C(F)(F)F)c4)CC3)c(C)c12 | 61% | 28% | 
8 | COc1cc(O)c(C(N)=O)c2oc(C(=O)NC3CCN(Cc4ccccc4F)CC3)c(C)c12 | 31% | 29% | 
9 | COc1cc(O)c(C(N)=O)c2oc(C(=O)NC3CCN(Cc4ccncc4)CC3)c(C)c12 | 32% | 15% | 
10 | Cc1c(C(=O)NC2CCN(Cc3cccc(C(F)(F)F)c3)CC2)oc2cc(O)ccc12 | 28% | 0% | 
11 | CCN1CCN(C(=O)c2oc3c(C(N)=O)c(O)cc(OC)c3c2C)CC1 | 79% | 36% | IC50 [3]: 1160 nM; IC50 (HCT-116 [7]): 15.7 µM; inhibition [4]: 30%; IC50 (MOLM-13): 13.5 µM; IC50 (THP-1): 18.8 µM; inhibition [5]: 3%; inhibition [6]: 7%
12 | COc1cc(O)c(C(N)=O)c2oc(C(=O)N3CCN(c4ccc(F)cc4)CC3)c(C)c12 | 10% | 5% | 
13 | COc1cc(O)c(C(N)=O)c2oc(C(=O)NC3CCN(Cc4ccc(Cl)cc4)CC3)c(C)c12 | 45% | 29% | 
14 | COc1cc(O)c(C(N)=O)c2oc(C(=O)NC3CCN(Cc4cccc(Cl)c4Cl)CC3)c(C)c12 | 21% | 18% | 
15 | COc1cc(O)c(C(N)=O)c2oc(C(=O)N3CCN(c4ccccc4)CC3)c(C)c12 | 15% | 8% | 
16 | COc1cc(O)c(C(N)=O)c2oc(C(=O)NC3CCN(Cc4cc(Cl)ncn4)CC3)c(C)c12 | 11% | 0% | 
17 | COc1cc(O)c(C(N)=O)c2oc(C(=O)Nc3ccc(F)c(C(F)(F)F)c3)c(C)c12 | 35% | 18% | 
18 | COc1cc(O)c(C(N)=O)c2oc(C(=O)NC3CCN(C(=O)c4ccc(C(F)(F)F)cc4)CC3)c(C)c12 | 29% | 26% | 
19 | COc1cc(O)c(C(N)=O)c2oc(C(=O)NCCN(C)C)c(C)c12 | 24% | 19% | 
20 | CCOC(=O)c1oc2c(C(N)=O)c(O)cc(OC)c2c1C | 41% | 21% | 
21 | COc1cc(O)c(C(N)=O)c2oc(C(=O)NC3CCN(Cc4cccc(C(F)(F)F)c4)CC3)c(C)c12 | 90% | 85% | IC50 [3]: 273 nM; IC50 (HCT-116 [7]): 2.77 µM; inhibition [4]: 59%; inhibition [8]: Dose-dependent effect; Activity (HCT-116 [9]): Non-Toxic; IC50 (MOLM-13): 3.15 µM; IC50 (THP-1): 6.3 µM; inhibition [5]: 20%; inhibition [6]: 41%

Row | Structure (SMILES) | inhibition [1] | inhibition [2] | other results
22 | COc1cc(O)c(C(N)=O)c2oc(C(=O)NC3CCN(Cc4ccc(Cl)cc4Cl)CC3)c(C)c12 | 0% | 0% | 
23 | COc1cc(O)c(C(N)=O)c2oc(C(=O)NCc3cccc(F)c3)c(C)c12 | 23% | 11% | 
24 | COc1cc(O)c(C(N)=O)c2oc(C(=O)NC3CCCC3)c(C)c12 | 22% | 6% | 
25 | COc1cc(O)c(C(N)=O)c2oc(C(=O)N(C)C)c(C)c12 | 45% | 24% | 
26 | COc1cc(O)c(C(N)=O)c2oc(C(=O)Nc3ccccc3)c(C)c12 | 0% | 0% | 
27 | COc1cc(O)c(C(N)=O)c2oc(C(=O)NC3CCN(Cc4ccc(F)cc4)CC3)c(C)c12 | 15% | 8% | 
28 | COc1cc(O)c(C(N)=O)c2oc(C(=O)NCc3ccccc3)c(C)c12 | 28% | 24% | 
29 | COc1cc(O)c(C(N)=O)c2oc(C(=O)NC3CCN(Cc4ccc(C)cc4)CC3)c(C)c12 | 40% | 27% | 
30 | COc1cc(O)c(C(N)=O)c2oc(C(=O)NC3CCN(Cc4c(Cl)cccc4Cl)CC3)c(C)c12 | 27% | 1% | 
31 | COc1cc(O)c(C(N)=O)c2occ(C)c12 | 77% | 43% | IC50 [3]: 749 nM; IC50 (HCT-116 [7]): 26.1 µM; inhibition [4]: 39%; IC50 (MOLM-13): 24.8 µM; IC50 (THP-1): 32.4 µM; inhibition [5]: 34%; inhibition [6]: 49%
32 | COc1ccc2c(C)c(C(=O)NC3CCN(Cc4cccc(C(F)(F)F)c4)CC3)oc2c1 | 27% | 0% | 
33 | COc1cc(O)c(C(N)=O)c2oc(C(=O)NC3CCCCC3)c(C)c12 | 28% | 20% | 
34 | COc1cc(O)c(C(N)=O)c2oc(C(=O)NC3CCN(Cc4ccc(C(F)(F)F)cc4)CC3)c(C)c12 | 43% | 24% | 
35 | Cc1c(C(=O)NC2CCN(Cc3cccc(C(F)(F)F)c3)CC2)oc2c(C(N)=O)c(O)cc(O)c12 | 34% | 1% | 
36 | COc1cc(O)c(C(N)=O)c2oc(C(=O)Nc3ccc(C)c(C(F)(F)F)c3)c(C)c12 | 57% | 75% | IC50 [3]: 3550 nM; inhibition [4]: 23%; IC50 (THP-1): > 50 µM; inhibition [5]: 12%; inhibition [6]: 23%
37 | COc1cc(O)c(C(N)=O)c2oc(C(=O)NCC3CCN(Cc4ccc(Cl)c(Cl)c4)CC3)c(C)c12 | 38% | 21% | 
38 | COc1cc(O)c(C(N)=O)c2oc(C(=O)NCC3CCN(Cc4cccc(C(F)(F)F)c4)CC3)c(C)c12 | 49% | 23% | 
39 | COc1cc(OC)c2c(C)c(C(=O)NC3CCN(Cc4cccc(C(F)(F)F)c4)CC3)oc2c1C(N)=O | 29% | 2% | 
40 | COc1cc(O)c(C(N)=O)c2oc(C(=O)NCC3CCN(Cc4ccc(F)cc4)CC3)c(C)c12 | 41% | 32% | 
41 | COc1cc(O)c(C(N)=O)c2oc(C(=O)N(C)Cc3ccccc3)c(C)c12 | 0% | 0% | 
